Bioassay records deposited in PubChem BioAssay by The Scripps Research Institute Molecular Screening Center.
TAAR1 ag: human TAAR1 agonism; Q96RJ0; CHO RD-HGA16 TAAR1, Fluo-8 calcium fluorescence; vehicle wells 0%, saturating PEA agonist 100%; activation, % at 3 µM; 360,000 compounds, 0.99% hits; AID 624467;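 active = activation above the mean activation of all test compounds in the run plus 3 SD, cut at about 38% in these data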
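Assay system – CHO-derived RD-HGA16 cells with stable Gα16 and human TAAR1 · Compound dosing – one-point dosing at 3 µM (nominal) · Incubation – 17-24 h seeding, 75 min 37 °C dye, 30 min RT · Measured by – kinetic Fluo-8 calcium fluorescence · Control set – DMSO vehicle as 0%, PEA at EC100 as 100% · Repeats – single well for each compound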
OX1R antag-1: blocks the human orexin 1 receptor; OX1R-expressing cells, FRET antagonist read-out; AID 485270; 330,000 compounds, 1.8% hits; inhibition, % at 6.6 µM; in the data active = inhibition mostly above about 38%, no sharp cut-off; inactive = mostly below about 40%;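 note: 0% = agonist challenge alone and 100% = reference antagonist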
Target sequence (O43613 whole entry, looked up): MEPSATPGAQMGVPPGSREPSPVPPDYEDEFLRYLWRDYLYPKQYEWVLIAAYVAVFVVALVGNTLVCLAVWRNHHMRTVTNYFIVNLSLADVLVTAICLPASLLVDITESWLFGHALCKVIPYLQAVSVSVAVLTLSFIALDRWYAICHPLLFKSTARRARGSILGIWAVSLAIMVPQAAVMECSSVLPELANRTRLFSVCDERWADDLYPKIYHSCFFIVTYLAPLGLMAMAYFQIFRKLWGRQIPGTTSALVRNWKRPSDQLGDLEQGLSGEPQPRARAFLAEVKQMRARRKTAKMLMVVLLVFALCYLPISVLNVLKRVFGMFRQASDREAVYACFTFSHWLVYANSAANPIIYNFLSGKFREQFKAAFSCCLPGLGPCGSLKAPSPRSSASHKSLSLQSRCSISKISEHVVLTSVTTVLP
CHO parental Ca: counter-screen: ATP calcium response change in parental CHO cells | parental CHO-K1, ATP-induced calcium, Fluo-8 fluorescence | inhibition, % at 5.6 µM | 330,000 compounds, 0.63% hits | AID 463079;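 active = inhibition above that plate's mean sample inhibition plus 3 SD, cut at about 26% in these data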;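 note: 0% = ATP-challenged DMSO wells and 100% = DMSO wells without ATP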
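Assay system – parental CHO cells · Reagent – ATP stimulus · Detection – intracellular calcium via Fluo-8 no-wash fluorescent dye · Evaluation – percent inhibition of ATP-evoked calcium rise, normalized to controls · Controls – ATP wells versus no-ATP DMSO wells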
OX1R antag-2: antagonists of human orexin 1 receptor; CHO/OX1R cells, Fluo-8 calcium fluorescence, orexin A; inhibition, % at 5 µM; AID 434989; O43613; 330,000 compounds, 0.43% hits;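 active = inhibition above its plate's threshold, mean inhibition of all tested compounds on the plate plus 3 SD, cut at about 37% in these data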;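 note: 0% = orexin A challenge wells and 100% = SB-334867-A antagonist wells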
GPR7 antagonist: human neuropeptides B/W receptor 1 antagonism; P48145; GPR7-expressing cells, fluorescence antagonist assay; inhibition, % at 4.4 µM; 290,000 compounds, 1.1% hits; in the data active = inhibition above about 16%, passing the limit was not always enough;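 note: cells stimulated with the agonist NPW; 0% = agonist with vehicle and 100% = vehicle without agonist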
Target sequence (P48145 whole entry, looked up): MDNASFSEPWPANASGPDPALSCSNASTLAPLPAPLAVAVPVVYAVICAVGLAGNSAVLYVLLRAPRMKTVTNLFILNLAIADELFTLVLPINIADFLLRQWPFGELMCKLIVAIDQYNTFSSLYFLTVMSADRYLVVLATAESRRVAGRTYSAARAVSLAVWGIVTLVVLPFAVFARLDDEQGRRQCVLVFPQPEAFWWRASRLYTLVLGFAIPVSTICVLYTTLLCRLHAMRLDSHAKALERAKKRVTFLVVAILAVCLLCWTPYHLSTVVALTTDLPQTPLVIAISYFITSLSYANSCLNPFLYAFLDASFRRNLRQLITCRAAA
TAAR1 antag: antagonists of human TAAR1 | Q96RJ0 | CHO RD-HGA16 TAAR1, Fluo-8 calcium fluorescence, antagonist | inhibition, % at 3 µM | 360,000 compounds, 1.5% hits | AID 624466;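 active = inhibition above a per-plate cutoff, the mean inhibition of test compounds on that plate plus 3 SD, cut at about 49% in these data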;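 note: 0% = DMSO plus EC80 beta-PEA response and 100% = DMSO alone without agonist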
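System: RD-HGA16 CHO cells with stable hTAAR1 and Gα16 | Probe or stimulus: EC80 β-phenethylamine stimulus | Dosing: 3 µM, single point | Times: Dye loading 75 min at 37 °C, then 30 min room temperature | Measured by: Fluo-8 calcium-sensitive fluorescence | Read-out basis: % inhibition of agonist calcium response | Replicates: n of 1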
Starred values were filed as active, the others as inactive; nt = no result shown. This is a sample that favours compounds with a hit; in the whole collection about 4.5% have one here.

SMILES	TAAR1 ag	OX1R antag-1	CHO parental Ca	OX1R antag-2	GPR7 antagonist	TAAR1 antag
COc1ccc(CCN2CC3=C(C2=O)C(c2ccccc2)NC(=O)N3C)cc1OC (centres undefined)	8.0	11.1	-13.4	-12.7	10.9	0.1
O=S(=O)(c1ccccc1)N1CCCc2ccccc21	nt	16.8	3.3	-13.6	-12.0	nt
CCN1CCN(CCNC(=O)c2ccc(/C=C3/Sc4ccccc4N(Cc4cccc(Cl)c4)C3=O)cc2)CC1	36.3	14.2	-6.7	7.2	12.7	56.0*
CCCCC(=O)N(C)c1c(CC)nc2c(OCc3ccc(C(F)(F)F)cc3)cccn12	-1.6	nt	nt	nt	nt	-41.8
CCOC(=O)c1cc(OC(C)=O)c2ccc(OC)c(OC)c2c1	-1.4	nt	nt	nt	nt	-6.5
CNC[C@@H]1Oc2cc(Br)ccc2S(=O)(=O)N([C@H](C)CO)C[C@@H]1C	-0.2	nt	nt	nt	nt	-13.5
O=C(/C=C/c1cccc(F)c1)OCC(=O)N1CCc2ccccc21	19.8	1.0	-8.6	12.0	nt	48.6*
Cc1ccc(S(=O)(=O)N2[C@@H](c3ccccc3F)C(C(=O)O)=CC[C@H]2c2ccc3c(c2)OCO3)cc1	11.8	47.2*	-7.2	-4.1	nt	8.5
Cc1cc(OCC(=O)N(C)C2CCCCC2)ccc1Cl	1.4	26.7	-18.9	-22.6	-5.1	-1.4
Cc1ccccc1C(=O)N1[C@@H](C(C)C)COc2cc(Br)ccc2S1(=O)=O	0.1	nt	nt	nt	nt	17.8
O=C(Nc1ccccc1Br)C1CCCN1S(=O)(=O)c1cccc2nsnc12 (centres undefined)	-1.3	56.3*	-25.1	-0.6	-7.7	-5.4
O=C(Nc1ccccc1)c1ccccc1NS(=O)(=O)c1ccc(Cl)s1	1.9	64.9*	28.2*	8.6	16.2	2.5
COCCCNCCOCCOc1ccc(Cl)cc1C(C)(C)C	15.6	3.8	-7.3	-7.0	35.2*	9.6
Cc1cc(Cl)ccc1OCC(=O)Nc1ccccc1NS(=O)(=O)c1cccs1	2.1	40.6*	13.6	-7.9	-13.2	10.8
O=C(CN1CCN(c2ccc([N+](=O)[O-])cc2Cl)CC1)N1CCOCC1	1.3	25.3	-19.6	-13.7	3.4	-11.9
COC(=O)[C@]1(Cc2ccccc2)NC=C(C(=O)c2ccccc2)[C@@H]1c1cccs1	0.3	nt	nt	nt	nt	-11.1
CN1C(=O)/C(=C/c2ccccc2OCc2ccc(C(=O)O)cc2)NC1=S	1.0	65.1	-12.4	-12.5	-10.2	-2.6
O=C(/C=C\c1ccccc1[N+](=O)[O-])Nc1ccccc1	1.4	10.5	-5.8	-20.0	-12.9	26.0
O=C(CC(NC(=O)OCc1ccccc1)C(=O)OCc1ccccc1)OCc1ccccc1 (centres undefined)	3.5	nt	nt	nt	nt	58.8*
COc1ccc(-c2cc(C(=O)Nc3ccc(C(N)=O)cc3)c3ccccc3n2)cc1OC	11.6	10.5	-11.7	3.2	-6.4	53.8*
COc1ccc(-c2cn[nH]c2-c2ccc(OCC(=O)NN)cc2O)cc1OC	4.7	-0.8	-19.2	-17.4	-23.8	-8.4
O=C(N[C@H](C(=O)N1CCC[C@H]1C(=O)NC1CCCC1)c1ccccc1)c1ccccc1	1.3	nt	nt	nt	nt	-1.3
CC(C)NC(=O)c1sc2nc3c(c(-c4cccs4)c2c1N)CN(C)CC3	1.2	59.9*	-4.9	-24.7	1.5	-23.4
O=C(CSc1nc2ccccc2s1)N1c2ccccc2Sc2ccc(Cl)cc21	3.2	44.8*	5.1	-3.6	0.6	1.4
CCC(C)(C(=O)NC1CCCC1)N(Cc1cccs1)C(C)=O (centres undefined)	0.5	16.9	-3.5	-17.8	-9.9	1.1
SMILES	TAAR1 ag	OX1R antag-1	CHO parental Ca	OX1R antag-2	GPR7 antagonist	TAAR1 antag
COc1cc(NC(=O)[C@@H](Cc2ccccc2)NC(=O)[C@H]2O[C@@H](n3ccc(=O)[nH]c3=O)[C@H](O)[C@@H]2O)cc(OC)c1OC	0.1	nt	nt	nt	nt	-4.2
COc1ccc(/C=N/NC(=O)c2ccccc2OC)cc1COc1ccccc1[N+](=O)[O-]	1.3	24.5	-4.2	-12.2	0.6	50.8*
Cc1[nH]c2ccccc2c1/C=N/NC(N)=S	3.9	-1.3	-3.5	-1.1	-4.7	-11.3
Cc1cc(C)c(O)c(-c2cc(C(=O)Nc3ccc(S(=O)(=O)N4CCOCC4)cc3)[nH]n2)c1	14.8	24.0	34.3*	40.1	-13.5	37.5
CCCCCCCCCCCCCCCC[N+](C)(C)CCl	0.8	nt	nt	nt	nt	63.3*
C[C@@H]1CCCCO[C@@H](CN(C)C(=O)c2ccncc2)[C@@H](C)CN([C@H](C)CO)C(=O)c2cc(NC(=O)Cc3ccccc3)ccc2O1	1.7	nt	nt	nt	nt	-9.2
CCN(CC)S(=O)(=O)c1ccc(N2CCc3ccccc3C2)nc1	2.1	10.0	-13.2	-17.4	-9.8	-1.2
CCCCCOC(=O)Nc1nnc(CCCCC)s1	1.3	6.6	-20.9	-35.0	18.9*	-1.0
CCOc1ccccc1C(=O)Nc1cc(C)ccc1NC(=O)c1ccco1	2.4	8.4	-16.0	-24.4	-1.4	15.3
O=C(NC(=S)NNC(=O)c1ccc(Cl)cc1Cl)c1cccnc1	2.0	10.3	-2.4	-5.7	-9.4	-8.9
CCn1c(N2CCN(S(=O)(=O)c3ccc(OC)cc3)CC2)nc2ccccc21	33.8	6.6	4.5	-2.6	-4.8	49.1*
Cc1cccc(C(=O)NCCC(=O)NCc2ccccc2Cl)c1	-1.3	6.4	-24.2	-3.8	nt	3.4
CC(C)(C)c1ccc(CNC(=O)C2CCCN2C(=O)Nc2ccccc2)cc1 (centres undefined)	1.5	5.0	-14.6	1.1	-6.5	-2.0
O=C(NCc1cccc(F)c1)c1cccc2c1C(=O)c1ccc(N3CCCC3)cc1S2(=O)=O	nt	19.7	3.5	9.5	nt	nt
O=C1N=c2ccc(Br)cc2=C1c1sc(=O)[nH]c1O	nt	41.5*	2.8	-21.2	8.8	nt
C=CCn1c(SCC(=O)Nc2cccc(S(N)(=O)=O)c2)nc2sc(C)c(C)c2c1=O	1.7	32.6*	9.7	2.2	nt	12.4
COc1cccc(CNc2nc(NCc3ccccc3)nc3ccsc23)c1	49.0*	nt	nt	nt	nt	96.4*
CC1CS(=O)(=O)CCN1N=Cc1ccc([N+](=O)[O-])o1 (centres undefined)	-0.2	52.9*	-5.8	-5.5	nt	-14.9
COC(=O)C1=C(C)N(Cc2ccccc2C(F)(F)F)C(=NCc2ccc(OC)cc2)NC1c1ccc(C(F)(F)F)cc1 (centres undefined)	9.2	nt	nt	nt	nt	1.7
CC1CCC(NC(=O)c2ccc3c(c2)S(=O)(=O)c2ccccc2C3=O)CC1 (centres undefined)	14.3	25.4	-22.9	-15.1	nt	43.5
Cc1ccc2cc(C3C(C#N)=C(N)Oc4c3ccc3cccnc43)c(=O)[nH]c2c1 (centres undefined)	nt	45.4*	-22.9	-11.7	-6.3	nt
Cc1cccc(N=C2NC(=O)c3cc([N+](=O)[O-])ccc32)c1	-0.8	69.7*	-6.5	0.3	-3.8	13.2
Oc1c(Br)cc(Br)cc1C=Nc1cccc2ncccc12	1.1	53.5*	-4.2	-10.7	nt	-3.6
